Measurements taken from ChEMBL document CHEMBL4007470, “Discovery of a 2'-fluoro-2'-C-methyl C-nucleotide HCV polymerase inhibitor and a phosphoramidate prodrug with favorable properties” (Bioorg Med Chem Lett, 2017).
In brackets after ≈: the same amount, converted by molar mass.

Experiments:
[1] = Permeability of the compound from basolateral to apical side in human Caco2 cells at 10 uM; assay type: ADME, cell-based, Caco-2; details: for Papp B→A at 10 µM: Caco-2, read-out: permeability
In short: (§1)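 Caco-2 permeability at 10 μM compound, measured in apical-to-basolateral and basolateral-to-apical directions.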

Hepatitis C virus [2] = test: Antiviral activity against HCV genotype 1b infected in human HuH7 cells by luciferase reporter gene assay; assay type: functional, cell-based, Hepacivirus hominis
In short: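 Luciferase-reporter genotype 1b subgenomic replicon in Huh-7 cells; EC50 is concentration giving 50% inhibition. Values are averages of at least three repeats.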

Hepatitis C virus [3] = test: Antiviral activity against HCV genotype 1a infected in human HuH7 cells by luciferase reporter gene assay; assay type: functional, cell-based, Hepacivirus hominis, subtype 1a
Hepatitis C virus [4] = test: Antiviral activity against HCV genotype 4a infected in human HuH7 cells by luciferase reporter gene assay; assay type: functional, cell-based, Hepacivirus hominis
[5] = (§2) Half life in human plasma at 2 uM by LC-MS/MS analysis; assay type: ADME, cell-free
In short: (§3)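 Compound at 2 μM incubated in plasma at 37 °C for up to 4 h. Aliquots quenched with 9 volumes of acetonitrile containing internal standard, then centrifuged. Supernatant analysed by LC-MS/MS.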

[6] = Half life in hamster plasma at 2 uM by LC-MS/MS analysis; assay type: ADME, cell-free; details: cricetinae; for t1/2: 2 µM; in short: as §3
[7] = Half life in human intestinal S9 fractions at 2 uM by LC-MS/MS analysis; assay type: ADME, Intestine
In short: (§4)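 Compound at 2 μM incubated with S9 fractions at 37 °C for 90 min with NADPH and UDPGA. Quenched with aqueous acetonitrile/methanol containing internal standard and analysed by LC-MS/MS. Half-life from an exponential fit assuming first-order kinetics. Hepatic extraction predicted from half-life using the well-stirred model.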

[8] = Half life in hamster intestinal S9 fractions at 2 uM by LC-MS/MS analysis; assay type: ADME, Intestine; details: cricetinae; for half-life at 2 µM: intestinal S9 fractions; for t1/2: s9, 2 µM, 2 µM
[9] = (§5) Hepatic extraction in human liver S9 fractions at 2 uM by LC-MS/MS analysis; assay type: ADME; details: liver S9 fractions, read-out: ERH; in short: as §4
[10] = Hepatic extraction in hamster liver S9 fractions at 2 uM by LC-MS/MS analysis; assay type: ADME; details: cricetinae; for hepatic extraction ratio at 2 µM: liver S9 fractions, read-out: ERH; in short: as §4
[11] = Prodrug activation in Syrian golden hamster liver assessed as triphosphate metabolite formation at 5 mg equivalents/kg, po after 1 hr by LC-MS/MS analysis; assay type: ADME, organism-based, Mesocricetus auratus; details: in vivo
In short: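 Golden Syrian hamsters (groups of 12) dosed orally at 5 mg-eq/kg in EtOH/PEG400/water buffered with 50 mM pH 4 citrate. Livers harvested under isoflurane at 1 h and extracted in cold KOH/EDTA/70% MeOH with Cl-ATP. Triphosphate measured by LC/MS/MS, with endogenous ATP checked for sample stability.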

[12] = Solubility of the compound in pH 7.4 solution; assay type: physicochemical
In short: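 Solubility measured at pH 7.4 using amorphous material.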

[13] = Permeability of the compound from apical to basolateral side in human Caco2 cells at 10 uM; assay type: ADME, cell-based, Caco-2; details: for Papp A→B at 10 µM: Caco-2, read-out: permeability; in short: as §1
Plasma [14] = test: Stability in rat plasma at 2 uM up to 4 hrs by LC-MS/MS analysis; assay type: ADME, cell-free; in short: as §3
[15] = Fraction absorbed in Beagle dog at 5 mg/kg, po; assay type: ADME, organism-based, Canis lupus familiaris; details: in vivo, read-out: Fabs
In short: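 Male beagle dogs dosed orally at 5 mg/kg. Fraction absorbed determined by portal vein sampling.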

[16] = Prodrug activation in human HuH7 cells infected with HCV genotype 1b assessed as ((2R,3R,4R,5S)-5-(4-aminoimidazo[1,2-f][1,2,4]triazin-7-yl)-4-fluoro-3-hydroxy-4-methyltetrahydrofuran-2-yl)methyl tetrahydrogen triphosphate level per million cells at 10 uM after 2 hrs by LC-MS/MS analysis; assay type: cell-based; details: huh-7, 2 h
In short: (§6)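 HCV genotype 1b replicon Huh-7 cells (DMEM with glutaMAX, 10% heat-inactivated FBS, penicillin-streptomycin, G418) grown to confluency (0.88×10^6 cells/well), exposed continuously to prodrug at 10 μM for up to 24 h; washed in ice-cold saline, extracted into 70% methanol overnight, dried, resuspended in 1 mM ammonium phosphate pH 8.5; triphosphate quantified by LC-MS/MS; LLOQ 0.137 pmol/million cells; duplicate wells, single experiment.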

Huh-7 = test: Cytotoxicity against human HuH7 cells; assay type: cell-based
[17] = Prodrug activation in human HuH7 cells infected with HCV genotype 1b assessed as ((2R,3R,4R,5S)-5-(4-aminoimidazo[1,2-f][1,2,4]triazin-7-yl)-4-fluoro-3-hydroxy-4-methyltetrahydrofuran-2-yl)methyl tetrahydrogen triphosphate level per million cells at 10 uM after 6 hrs by LC-MS/MS analysis; assay type: cell-based; details: huh-7, 6 h; in short: as §6
[18] = Prodrug activation in human HuH7 cells infected with HCV genotype 1b assessed as ((2R,3R,4R,5S)-5-(4-aminoimidazo[1,2-f][1,2,4]triazin-7-yl)-4-fluoro-3-hydroxy-4-methyltetrahydrofuran-2-yl)methyl tetrahydrogen triphosphate level per million cells at 10 uM after 24 hrs by LC-MS/MS analysis; assay type: cell-based; details: huh-7, 24 h; in short: as §6
[19] = Inhibition of human RNA polymerase-2
Plasma [20] = test: as §2; assay type: ADME, cell-free; details: 2 µM; in short: as §3
Liver = test: as §5; assay type: ADME; details: s9, 2 µM, 2 µM; in short: as §4
[21] = Inhibition of human DNA polymerase-alpha
[22] = Inhibition of HCV genotype 1b wild-type NS5B RNA dependent RNA polymerase; design: species or system Hepatitis C virus subtype 1b
[23] = test system: RNA-directed RNA polymerase (Hepacivirus hominis), O39930 [UNDEFINED MUTATION]; test: Inhibition of HCV genotype 1b wild-type NS5B RNA dependent RNA polymerase S282T mutant relative to control; details: Hepatitis C virus subtype 1b
[24] = Prodrug activation in human HuH7 cells infected with HCV genotype 1b assessed as ((2R,3R,4R,5R)-5-(4-aminoimidazo[1,2-f][1,2,4]triazin-7-yl)-5-cyano-4-fluoro-3-hydroxy-4-methyltetrahydrofuran-2-yl)methyl tetrahydrogen triphosphate level per million cells at 10 uM after 2 hrs by LC-MS/MS analysis; assay type: cell-based; details: huh-7, 2 h; in short: as §6
[25] = Prodrug activation in human HuH7 cells infected with HCV genotype 1b assessed as ((2R,3R,4R,5R)-5-(4-aminoimidazo[1,2-f][1,2,4]triazin-7-yl)-5-cyano-4-fluoro-3-hydroxy-4-methyltetrahydrofuran-2-yl)methyl tetrahydrogen triphosphate level per million cells at 10 uM after 6 hrs by LC-MS/MS analysis; assay type: cell-based; details: huh-7, 6 h; in short: as §6
[26] = Prodrug activation in human HuH7 cells infected with HCV genotype 1b assessed as ((2R,3R,4R,5R)-5-(4-aminoimidazo[1,2-f][1,2,4]triazin-7-yl)-5-cyano-4-fluoro-3-hydroxy-4-methyltetrahydrofuran-2-yl)methyl tetrahydrogen triphosphate level per million cells at 10 uM after 24 hrs by LC-MS/MS analysis; assay type: cell-based; details: huh-7, 24 h; in short: as §6
[27] = Prodrug activation in human HuH7 cells infected with HCV genotype 1b assessed as ((2R,3R,4R,5S)-5-(4-aminopyrrolo[1,2-f][1,2,4]triazin-7-yl)-4-fluoro-3-hydroxy-4-methyltetrahydrofuran-2-yl)methyl tetrahydrogen triphosphate level per million cells at 10 uM after 2 to 24 hrs by LC-MS/MS analysis; assay type: cell-based; details: huh-7, 10 µM; in short: as §6
[28] = Prodrug activation in human HuH7 cells infected with HCV genotype 1b assessed as ((2R,3R,4R,5S)-5-(4-aminopyrrolo[1,2-f][1,2,4]triazin-7-yl)-4-fluoro-3-hydroxy-4-methyltetrahydrofuran-2-yl)methyl tetrahydrogen monophosphate level at 10 uM after 2 to 24 hrs by LC-MS/MS analysis; assay type: cell-based; details: huh-7, 10 µM
[29] = Prodrug activation in human HuH7 cells infected with HCV genotype 1b assessed as ((2R,3R,4R,5S)-5-(4-aminopyrrolo[1,2-f][1,2,4]triazin-7-yl)-4-fluoro-3-hydroxy-4-methyltetrahydrofuran-2-yl)methyl tetrahydrogen diphosphate level at 10 uM after 2 to 24 hrs by LC-MS/MS analysis; assay type: cell-based; details: huh-7, 10 µM
[30] = Hepatitis C virus, genotype 1b, Huh-7
[31] = Hepatitis C virus, subtype 1a, Huh-7
[32] = Hepatitis C virus, genotype 4a, Huh-7

SMILES	Papp B→A at 10 µM [1] [×10⁻⁶ cm/s]	EC50 (Hepatitis C virus [2]; [30]) [nM]	EC50 (Hepatitis C virus [4]; [32]) [nM]	half-life at 2 µM [5] [h]	half-life at 2 µM [7] [h]	hepatic extraction ratio at 2 µM [9]	hepatic extraction ratio at 2 µM [10]	liver triphosphate concentration [11] [µM]	solubility [12] [µg/mL]	Papp A→B at 10 µM [13] [×10⁻⁶ cm/s]	Stability (Plasma [14])	further results
CC(C)OC(=O)[C@H](C)N[P@](=O)(OC[C@H]1O[C@@H](c2cnc3c(N)ncnn23)[C@](C)(F)[C@@H]1O)Oc1ccccc1	16.6	670	110	> 13.2	9.83	0.65	0.97	0.34	642 (≈ 1160 µM)	0.94	Unstable	EC50 (Hepatitis C virus [3]; [31]): 510 nM; half-life at 2 µM [6]: > 13.2 h; half-life at 2 µM [8]: 0.183 h
CC(C)OC(=O)C1(NP(=O)(OC[C@H]2O[C@@H](c3cnc4c(N)ncnn34)[C@](C)(F)[C@@H]2O)Oc2ccccc2)CCC1 (stereo in doubt; 37)	9.7		380	8.9	> 13.2	0.79	0.93	1.89	538 (≈ 930 µM)	2.4	Unstable	EC50 (Hepatitis C virus [2]): 18800 nM; EC50 (Hepatitis C virus [3]): 2300 nM; t1/2 [6]: > 13.2 h; t1/2 [8]: 0.8 h; Fa [15]: > 70%
CC(C)OC(=O)C(C)(C)NP(=O)(OC[C@H]1O[C@@H](c2ccc3c(N)ncnn23)[C@](C)(F)[C@@H]1O)Oc1ccccc1 (some centres undefined)	17.6	41800	1100	2.58	> 13.2	0.65	0.86	1.29	657 (≈ 1160 µM)	4.2	Unstable	EC50 (Hepatitis C virus [3]; [31]): 5000 nM; half-life at 2 µM [6]: 2.07 h; half-life at 2 µM [8]: 1.77 h
CCOC(=O)[C@H](C)NP(=O)(OC[C@H]1O[C@@H](c2cnc3c(N)ncnn23)[C@](C)(F)[C@@H]1O)Oc1ccccc1 (some centres undefined)		580 to 590	100	7.57	2.23	0.83	0.76					Drug metabolism [16]: 2.4 pmol; Activity (Huh-7): Non-Toxic; Drug metabolism [17]: 13 pmol; Drug metabolism [18]: 20.5 pmol; EC50 (Hepatitis C virus [3]; [31]): 370 nM; half-life at 2 µM [6]: > 13.2 h; half-life at 2 µM [8]: 0.4 h
CC[C@H](C)[C@@H]1NC(=O)CNC(=O)[C@@H]2Cc3c([nH]c4cc(O)ccc34)[S+]([O-])C[C@@H](NC(=O)CNC1=O)C(=O)N[C@@H](CC(N)=O)C(=O)N1C[C@H](O)C[C@H]1C(=O)NC([C@@H](C)[C@@H](O)CO)C(=O)N2 (some centres undefined)												IC50 [19]: 2.4 nM
CC(C)OC(=O)C1(NP(=O)(OC[C@H]2O[C@@H](c3cnc4c(N)ncnn34)[C@](C)(F)[C@@H]2O)Oc2ccccc2)CCC1 (stereo in doubt; 54)												permeability ([1]; caco-2, 10 µM, 10 µM): 9.2 ×10⁻⁶ cm/s; EC50 (Hepatitis C virus [2]): 31200 nM; EC50 (Hepatitis C virus [3]): 7300 nM; EC50 (Hepatitis C virus [4]): 740 nM; t1/2 (Plasma [20]): > 13.2 h; t1/2 [6]: 7.17 h; t1/2 [8]: 0.3 h; ERH (Liver): 78%; ERH ([10]; s9, 2 µM, 2 µM): 96%; permeability ([13]; caco-2, 10 µM, 10 µM): 1.3 ×10⁻⁶ cm/s
C[C@@]1(CO)[C@H](O)CC[C@@]2(C)[C@H]1CC[C@H]1C[C@@H]3C[C@@]12CC[C@]3(O)CO [APHIDICOLIN]												IC50 [21]: 7300 nM
C[C@@]1(F)[C@H](O)[C@@H](COP(=O)(O)OP(=O)(O)OP(=O)(O)O)O[C@@]1(C#N)c1ccc2c(N)ncnn12 [GS-441326]		> 89000										IC50 [22]: 420 nM; fold change (FC) [23]: 6
CCOC(=O)[C@H](C)NP(=O)(OC[C@H]1O[C@@](C#N)(c2ccc3c(N)ncnn23)[C@](C)(F)[C@@H]1O)Oc1ccccc1 (some centres undefined)		3240										Activity (Huh-7): Non-Toxic; Drug metabolism [24]: 1.6 pmol; Drug metabolism [25]: 5.8 pmol; Drug metabolism [26]: 3.3 pmol
CC(C)OC(=O)[C@H](C)N[P@@](=O)(O)OC[C@H]1O[C@@](C#N)(c2ccc3c(N)ncnn23)[C@](C)(O)[C@@H]1O	8.9							0.53	306 (≈ 614 µM)	0.2	Unstable	Fa [15]: 10%
C[C@@]1(O)[C@H](O)[C@@H](COP(=O)(O)OP(=O)(O)OP(=O)(O)O)O[C@H]1c1ccc2c(N)ncnn12		> 89000										IC50 [22]: 290 nM; fold change (FC) [23]: > 30
CCOC(=O)[C@H](C)NP(=O)(OC[C@H]1O[C@@H](c2ccc3c(N)ncnn23)[C@](C)(F)[C@@H]1O)Oc1ccccc1 (some centres undefined)		> 89000										Drug metabolism [27]: < 0.137 pmol; Drug metabolism [28]: Metabolite_Detected; Drug metabolism [29]: Metabolite_Notdetected
